Measured values from ChEMBL document CHEMBL1773044, “Potent, selective, and orally bioavailable inhibitors of mammalian target of rapamycin (mTOR) kinase based on a quaternary substituted dihydrofuropyrimidine” (J Med Chem, 2011).

Columns and labels:
[1] = Clearance in mouse at 1 mg/kg, iv; assay type: ADME, organism-based; parameters: dose 1 mg/kg, route intravenous; conditions: in vivo
How it was run: (§1)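 Mouse PK: iv dose 1 mg/kg given as a solution in 80% PEG/10% EtOH; po dose 5 mg/kg given as a suspension in MCT (0.5% methylcellulose/0.2% Tween 80).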

MCF7 = assay: Antiproliferative activity against human MCF7 cells expressing neo/Her2 after 3 days by CellTiter-Glo luminescent cell viability assay; conditions: MCF7, 72 h
PC-3 = assay: Antiproliferative activity against human PC3 cells after 3 days by CellTiter-Glo luminescent cell viability assay; conditions: PC-3, 72 h
[2] = Volume of distribution at steady state in mouse at 1 mg/kg, iv; assay type: ADME, organism-based; parameters: dose 1 mg/kg, route intravenous; conditions: in vivo, read-out: Vdss; how it was run: as §1
[3] = Half life in mouse at 1 mg/kg, iv; assay type: ADME, organism-based; parameters: dose 1 mg/kg, route intravenous; conditions: in vivo; how it was run: as §1
[4] = (§2) AUC in mouse at 5 mg/kg, po; assay type: ADME, organism-based, Plasma; parameters: dose 5 mg/kg, route oral; conditions: plasma; how it was run: as §1
[5] = (§3) Oral bioavailability in mouse at 5 mg/kg; assay type: ADME, organism-based; conditions: in vivo; how it was run: as §1
[6] = Plasma protein binding in human; assay type: ADME, cell-free; conditions: read-out: PPB (converted)
[7] = Plasma protein binding in rat; assay type: ADME, cell-free; conditions: read-out: PPB (converted)
[8] = Plasma protein binding in mouse; assay type: ADME, cell-free; conditions: read-out: PPB (converted)
Mus musculus [9] = assay: as §2; assay type: ADME, organism-based, Plasma; parameters: dose 5 mg/kg, route oral; conditions: in vivo; how it was run: as §1
Mus musculus [10] = assay: as §3; assay type: ADME, organism-based; conditions: in vivo; how it was run: as §1
[11] = molecular target: Serine/threonine-protein kinase mTOR (Homo sapiens, UniProt P42345); assay: Inhibition of human recombinant mTOR expressed in insect cells using 4E-BP1 substrate after 30 mins by fluorescence resonance energy transfer assay
[12] = Selectivity ratio of Ki for human recombinant mTOR (1360-2549) over Ki for PI3Kalpha
Mus musculus [13] = assay: In vivo inhibition of mTORC2 in NCR nude mouse xenografted with human NCI-PC3 cells assessed as reduction in phosphorylated Akt level at 25 to 100 mg/kg, po administered as single dose relative to control; values are per cent of control; conditions: dose mg/kg 25-100
Mus musculus [14] = assay: In vivo inhibition of mTORC1 in NCR nude mouse xenografted with human NCI-PC3 cells assessed as reduction in phosphorylated S6RP level at 25 to 100 mg/kg, po administered as single dose relative to control; values are per cent of control; conditions: dose mg/kg 25-100

C[C@H]1COCCN1c1nc(-c2ccc(Nc3cccc(=O)[nH]3)cc2)nc2c1COC2(C)C
clearance [1]: 44 mL/min/kg
IC50 (MCF7): 120 nM
IC50 (PC-3): 120 nM
Vd [2]: 1.9 L/kg
half-life [3]: 132 min
AUC [4]: 0.31 µM·h
bioavailability [5]: 7%
fraction unbound [6]: 0.02
fraction unbound [7]: 0.04
fraction unbound [8]: 0.03

CCNC(=O)Nc1ccc(-c2nc(N3C[C@H]4CC[C@@H](C3)O4)c3c(n2)[C@@](C)(CCO)OC3)cc1
IC50 (MCF7): 160 nM
IC50 (PC-3): 66 nM

CCNC(=O)Nc1ccc(-c2nc(N3CCOCC3)c3c(n2)[C@](C)(CCO)OC3)cc1
IC50 (MCF7): 48 nM
IC50 (PC-3): 16 nM
Vd [2]: 1.5 L/kg
half-life [3]: 42.6 min
AUC (Mus musculus [9]): 0.96 µM·h
F (Mus musculus [10]): 56%
fraction unbound [6]: 0.22
fraction unbound [7]: 0.24
fraction unbound [8]: 0.17

C[C@H]1COCCN1c1nc(-c2ccc(NC(=O)NCCC#N)cc2)nc2c1COC2(C)C
IC50 (MCF7): 260 nM
IC50 (PC-3): 120 nM

CCNC(=O)Nc1ccc(-c2nc(N3CCOC[C@@H]3C)c3c(n2)[C@@](C)(CCC#N)OC3)cc1
IC50 (MCF7): 100 nM
IC50 (PC-3): 41 nM

CCNC(=O)Nc1ccc(-c2nc(N3CCOC[C@@H]3C)c3c(n2)[C@](C)(CCOC)OC3)cc1
IC50 (MCF7): 130 nM
IC50 (PC-3): 62 nM

CCNC(=O)Nc1ccc(-c2nc(N3CCOC[C@@H]3C)c3c(n2)[C@@](C)(CC(C)(C)O)OC3)cc1
IC50 (MCF7): 29 nM
IC50 (PC-3): 130 nM
Vd [2]: 2.7 L/kg
half-life [3]: 78 min
AUC (Mus musculus [9]): 0.65 µM·h
F (Mus musculus [10]): 73%
fraction unbound [6]: 0.34
fraction unbound [7]: 0.12
fraction unbound [8]: 0.15

CCNC(=O)Nc1ccc(-c2nc(N3CCOCC3)c3c(n2)[C@@](C)(CCO)OC3)cc1
IC50 (MCF7): 490 nM
IC50 (PC-3): 210 nM

CCNC(=O)Nc1ccc(-c2nc(N3CCOC[C@@H]3C)c3c(n2)[C@](C)(CC2CC2)OC3)cc1
IC50 (MCF7): 340 nM
IC50 (PC-3): 100 nM

CCNC(=O)Nc1ccc(-c2nc(N3CCOC[C@@H]3C)c3c(n2)C(C)(C)OC3=O)cc1
IC50 (MCF7): 220 nM
IC50 (PC-3): 60 nM

CCNC(=O)Nc1ccc(-c2nc(N3CCOC[C@@H]3C)c3c(n2)[C@@](C)(CCO)OC3)cc1
IC50 (MCF7): 510 nM
IC50 (PC-3): 118 nM
Vd [2]: 2.4 L/kg
half-life [3]: 20.4 min
AUC (Mus musculus [9]): 0.43 µM·h
F (Mus musculus [10]): 65%
fraction unbound [6]: 0.14
fraction unbound [7]: 0.21
fraction unbound [8]: 0.06

CCNC(=O)Nc1ccc(-c2nc(N3CCOCC3)c3c(n2)[C@@](C)(CO)OC3)cc1
IC50 (MCF7): 1700 nM
IC50 (PC-3): 960 nM

C[C@H]1COCCN1c1nc(-c2ccc(NC(=O)NC3COC3)cc2)nc2c1COC2(C)C
IC50 (MCF7): 480 nM
IC50 (PC-3): 160 nM

CCNC(=O)Nc1ccc(-c2nc(N3CCOCC3)c3sc(C(C)(C)O)cc3n2)cc1
Ki [11]: 3 nM
Ratio Ki [12]: 20

CCNC(=O)Nc1ccc(-c2nc(N3C[C@H]4CC[C@@H](C3)O4)c3c(n2)[C@](C)(CCO)OC3)cc1
IC50 (MCF7): 22 nM
IC50 (PC-3): 17 nM
Vd [2]: 2 L/kg
half-life [3]: 46.2 min
AUC (Mus musculus [9]): 0.78 µM·h
F (Mus musculus [10]): 50%
fraction unbound [6]: 0.27
fraction unbound [7]: 0.26
fraction unbound [8]: 0.11

CCNC(=O)Nc1ccc(-c2nc(N3CCOC[C@@H]3C)c3c(n2)[C@@](C)(CCOC)OC3)cc1
IC50 (MCF7): 1200 nM
IC50 (PC-3): 284 nM

CCNC(=O)Nc1ccc(-c2nc(N3CCOC[C@@H]3C)c3c(n2)[C@@](C)(CO)OC3)cc1
IC50 (MCF7): 530 nM
IC50 (PC-3): 450 nM

CCNC(=O)Nc1ccc(-c2nc(N3CCOCC3)c3c(n2)[C@](C)(CC(C)(C)O)OC3)cc1
IC50 (MCF7): 27 nM
IC50 (PC-3): 28 nM
Vd [2]: 1 L/kg
half-life [3]: 16.2 min
AUC (Mus musculus [9]): 0.66 µM·h
F (Mus musculus [10]): 55%
fraction unbound [6]: 0.23
fraction unbound [7]: 0.21
fraction unbound [8]: 0.14

CCNC(=O)Nc1ccc(-c2nc(N3CCOC[C@@H]3C)c3c(n2)[C@](C)(CO)OC3)cc1
IC50 (MCF7): 192 nM
IC50 (PC-3): 95 nM

C[C@H]1COCCN1c1nc(-c2ccc(NC(=O)Nc3cnn(C)c3)cc2)nc2c1COC2(C)C
IC50 (MCF7): 160 nM
IC50 (PC-3): 52 nM

CCNC(=O)Nc1ccc(-c2nc(N3CCOCC3)c3c(n2)[C@](C)(CO)OC3)cc1
IC50 (MCF7): 280 nM
IC50 (PC-3): 220 nM

CCNC(=O)Nc1ccc(-c2nc(N3CCOC[C@@H]3C)c3c(n2)[C@](C)(CCN(C)C)OC3)cc1
clearance [1]: 76 mL/min/kg
IC50 (MCF7): 1100 nM
IC50 (PC-3): 220 nM
Vd [2]: 2.6 L/kg
half-life [3]: 34.2 min
AUC [4]: 0.14 µM·h
bioavailability [5]: 6%
fraction unbound [6]: 0.41
fraction unbound [7]: 0.33
fraction unbound [8]: 0.22

CCNC(=O)Nc1ccc(-c2nc(N3CCOC[C@@H]3C)c3c(n2)[C@](C)(CCC#N)OC3)cc1
IC50 (MCF7): 193 nM
IC50 (PC-3): 74 nM

C[C@H]1COCCN1c1nc(-c2ccc(NC(=O)NCCO)cc2)nc2c1COC2(C)C
clearance [1]: 53 mL/min/kg
IC50 (MCF7): 66 nM
IC50 (PC-3): 46 nM
Vd [2]: 1.5 L/kg
half-life [3]: 25.2 min
AUC [4]: 0.81 µM·h
bioavailability [5]: 22%
fraction unbound [6]: 0.28
fraction unbound [7]: 0.3
fraction unbound [8]: 0.19

CCNC(=O)Nc1ccc(-c2nc(N3CCOCC3)c3c(n2)[C@@](C)(CC(C)(C)O)OC3)cc1
IC50 (MCF7): 170 nM
IC50 (PC-3): 140 nM

C[C@H]1COCCN1c1nc(-c2ccc(NC(=O)NC[C@@H](O)CO)cc2)nc2c1COC2(C)C
IC50 (MCF7): 1900 nM
IC50 (PC-3): 330 nM

CCNC(=O)Nc1ccc(-c2nc(N3CCOC[C@@H]3C)c3c(n2)C(C)(C)OC3)cc1
clearance [1]: 46 mL/min/kg
IC50 (MCF7): 52 nM
IC50 (PC-3): 78 nM
Vd [2]: 1.4 L/kg
half-life [3]: 24 min
AUC [4]: 6.1 µM·h
bioavailability [5]: 140%
fraction unbound [6]: 0.14
fraction unbound [7]: 0.08
fraction unbound [8]: 0.05
level, % of control (Mus musculus [13]): 15%
level, % of control (Mus musculus [14]): 15%

CCNC(=O)Nc1ccc(-c2nc(N3CCOC[C@@H]3C)c3c(n2)[C@](C)(CC(C)(C)O)OC3)cc1
IC50 (MCF7): 75 nM
IC50 (PC-3): 18 nM
Vd [2]: 1.3 L/kg
half-life [3]: 66 min
AUC (Mus musculus [9]): 0.63 µM·h
F (Mus musculus [10]): 53%
fraction unbound [6]: 0.18
fraction unbound [7]: 0.22
fraction unbound [8]: 0.09

CCNC(=O)Nc1ccc(-c2nc(N3CCOCC3)c3c(n2)C(C)(C)OC3=O)cc1
IC50 (MCF7): 310 nM
IC50 (PC-3): 120 nM
Vd [2]: 0.57 L/kg
half-life [3]: 12.6 min
AUC (Mus musculus [9]): 1.5 µM·h
bioavailability (Mus musculus [10]): 23%
fraction unbound [6]: 0.02
fraction unbound [7]: 0.05
fraction unbound [8]: 0.02

CCNC(=O)Nc1ccc(-c2nc(N3CCOC[C@@H]3C)c3c(n2)[C@@](C)(CC2CC2)OC3)cc1
IC50 (MCF7): 95 nM
IC50 (PC-3): 31 nM

CCNC(=O)Nc1ccc(-c2nc(N3CCOC[C@@H]3C)c3c(n2)[C@](C)(CCO)OC3)cc1
IC50 (MCF7): 15 nM
IC50 (PC-3): 15 nM
Vd [2]: 1.5 L/kg
half-life [3]: 19.8 min
AUC (Mus musculus [9]): 0.59 µM·h
F (Mus musculus [10]): 110%
fraction unbound [6]: 0.13
fraction unbound [8]: 0.06
level, % of control (Mus musculus [13]): 15%
level, % of control (Mus musculus [14]): 15%
